Bioassay records: PubChem BioAssay, The Scripps Research Institute Molecular Screening Center
CHO parental Ca = counter-screen for OX1R antagonists: effect in parental CHO cells. parental CHO-K1, ATP-induced calcium, Fluo-8 fluorescence. inhibition, % at 5.6 µM. 330,000 tested, 0.63% active;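 active means inhibition above that plate's mean sample inhibition plus 3 SD, cut at about 26% in these data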
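Assay system: parental CHO cells; Read-out basis: percent inhibition of ATP-evoked calcium rise, normalized to controls; Benchmarks: ATP and no-ATP DMSO wells; Compound dosing: single nominal dose of 5.6 µM per compound; Signal: Fluo-8 calcium dye fluorescence; Also added: ATP as calcium-mobilizing challenge; Repeats: singlicate.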
TAAR1 agonist = agonists of human TAAR1; CHO RD-HGA16 TAAR1, Fluo-8 calcium fluorescence; vehicle wells 0%, saturating PEA agonist 100%; activation, % at 3 µM; 360,000 tested, 0.99% active; AID 624467;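 active means activation above the mean activation of all test compounds in the run plus 3 SD, cut at about 38% in these data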
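System: CHO-derived RD-HGA16 cells with stable Gα16 and human TAAR1. Times: 17-24 h plating, Fluo-8 75 min 37 °C, 30 min RT. Measured by: calcium-sensitive Fluo-8 signal, excitation 470-495, emission 515-575 nm. Read-out basis: % activation relative to PEA EC100 response. Control set: DMSO and PEA EC100. Repeats: no replicates (n 1).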
OX1R antag-1 = human HCRTR1 antagonism | O43613 | CHO/OX1R cells, Fluo-8 calcium fluorescence, orexin A | inhibition, % at 5 µM | 330,000 tested, 0.43% active;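 active means inhibition above its plate's threshold, mean inhibition of all tested compounds on the plate plus 3 SD, cut at about 37% in these data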
TAAR1 antag = antagonists of human TAAR1; AID 624466; CHO RD-HGA16 TAAR1, Fluo-8 calcium fluorescence, antagonist; Q96RJ0; inhibition, % at 3 µM; 360,000 tested, 1.5% active;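 active means inhibition above a per-plate cutoff, the mean inhibition of test compounds on that plate plus 3 SD, cut at about 49% in these data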
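System: RD-HGA16 CHO cells with stable hTAAR1 and Gα16 | Probe or stimulus: EC80 β-phenethylamine stimulus | Dosing: 3 µM, single point | Times: Dye loading 75 min at 37 °C, then 30 min room temperature | Measured by: Fluo-8 calcium-sensitive fluorescence | Read-out basis: % inhibition of agonist calcium response | Replicates: n of 1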
OX1R antag-2 = blocks the human orexin 1 receptor; O43613; OX1R-expressing cells, FRET antagonist read-out; inhibition, % at 6.6 µM; 330,000 tested, 1.8% active; in the data active means inhibition mostly above about 38%, no sharp cut-off; inactive means mostly below about 40%
GPR7 antag = antagonists of human GPR7 (neuropeptides B/W receptor 1). AID 1861. GPR7-expressing cells, fluorescence antagonist assay. 290,000 tested, 1.1% active. inhibition, % at 4.4 µM; in the data active means inhibition above about 16%, passing the limit was not always enough;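 further: cells stimulated with the agonist NPW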
Target sequence (P48145 whole entry, looked up): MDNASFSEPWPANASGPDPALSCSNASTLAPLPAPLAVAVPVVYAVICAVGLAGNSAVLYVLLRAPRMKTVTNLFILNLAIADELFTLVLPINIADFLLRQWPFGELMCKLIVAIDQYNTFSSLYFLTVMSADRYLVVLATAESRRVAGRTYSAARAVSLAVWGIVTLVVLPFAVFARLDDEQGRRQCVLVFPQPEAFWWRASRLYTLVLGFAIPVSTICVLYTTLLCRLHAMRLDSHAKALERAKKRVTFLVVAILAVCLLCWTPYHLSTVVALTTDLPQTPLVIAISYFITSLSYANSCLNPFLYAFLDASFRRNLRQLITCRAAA
A number is an active result; i = inactive; nt = no result shown. Rows were chosen to be rich in hits. Some 4.6% of all compounds tested hit in one or more screens of this group.

SMILES	CHO parental Ca	TAAR1 agonist	OX1R antag-1	TAAR1 antag	OX1R antag-2	GPR7 antag
FC(F)(F)c1cccc(NC(=S)N2CCN(c3cccc(C(F)(F)F)c3)CC2)c1	69.5	i	i	i	i	i
CSc1ncccc1C(=O)Nc1ccc(F)c(F)c1F	i	i	i	i	i	15
CC(=O)c1ccc(NC(=O)c2cc(CC(C)C)on2)cc1	35.6	i	i	i	i	i
COc1ccccc1N(C)S(=O)(=O)c1ccc(Cl)c(C(=O)NNC(=O)c2ccccc2O)c1	i	i	i	i	i	i
O=C(COC(=O)c1cccc(N2C(=O)c3ccccc3C2=O)c1)Nc1ccccc1	i	i	i	i	i	i
CCc1ccc[n+](-c2nc3ccccc3nc2C(=C=[N-])C#N)c1	i	i	i	i	i	i
CC(C)(CNC(=S)NCCc1ccccc1)CNC(=S)NCCc1ccccc1	nt	46	nt	62	nt	i
O=S(=O)(NCc1ccc2c(c1)OCO2)c1ccc2oc3ccccc3c2c1	i	i	i	i	52	i
Cc1cc(Br)cc(/C=N/NC(=O)c2ccc3c(c2)OCO3)c1O	i	i	i	i	63.7	i
CCOc1ccccc1NC(=O)C1CCCN(S(=O)(=O)c2cccc3cccnc23)C1 (configuration not stated)	i	i	i	i	38	i
COC(=O)c1c(-c2ccc(OC)cc2)oc2ccc(-c3ccc(OC)nc3)cc12	i	i	i	i	i	i
O=C(NCc1ccccc1)[C@H]1CCCN1C(=O)[C@H]1CCCN1C(=O)c1ccccc1	nt	i	nt	i	nt	nt
CCCCC(CC)CNC(=O)C1CC=CCC1C(=O)O (configuration not stated)	i	37	i	i	i	i
NS(=O)(=O)c1ccc(CCNC(=O)c2ccc(C#CC3(O)CCCCC3)cc2)cc1	i	i	i	68	i	i
O=C(Nc1ccc(N2CCOCC2)cc1)C1(c2ccc(Cl)cc2)CCC1	i	44	i	i	i	i
C[C@@H]1COC(=O)[C@H](NC(=O)OCC2c3ccccc3-c3ccccc32)C/C=C\C[C@@H](CC(=O)N(CCO)Cc2ccccc2)C(=O)N1	i	nt	i	nt	i	nt
COc1ccc(N2CCN(C(=O)COC(=O)CCOc3ccccc3C)CC2)cc1	i	i	i	i	i	nt
Cc1coc2c(C)c3oc(=O)c(CC(=O)N[C@@H](CC(C)C)C(=O)O)c(C)c3cc12	i	i	i	i	i	i
CC(C)(C)OC(=O)C[C@@H]1C/C=C\C[C@@H](CC(=O)N(CCO)Cc2ccccc2)C(=O)N[C@@H](c2ccccc2)COC1=O	i	i	i	49	i	nt
CC(=O)c1ccc(N(CC(=O)NC2CCCC2)C(=O)c2ccc(C)s2)cc1	i	i	i	i	i	20.8
Oc1ccc(N=Nc2ccc3c(c2)OCCO3)c2ncccc12	50.8	i	50.5	79.1	i	i
Clc1cccc(CN2CCN(c3ncc(Cc4ccccc4)cn3)CC2)c1Cl	nt	i	nt	i	nt	nt
CCNC(=O)C1(C)CCN(C(=O)c2cccc(C#N)c2)C1 (configuration not stated)	nt	i	nt	i	nt	nt
CCOCCCNS(=O)(=O)c1ccccc1	i	i	i	i	i	i
COc1ccc(N(C(=O)c2snc(C(N)=O)c2N)C(C(=O)NC2CCCC2)c2ccc3ncccc3c2)cc1 (configuration not stated)	i	i	i	i	i	i
SMILES	CHO parental Ca	TAAR1 agonist	OX1R antag-1	TAAR1 antag	OX1R antag-2	GPR7 antag
C/C(=N\NC(=S)NC1CCCCC1)c1ccc(OC(F)F)cc1OC(F)F	40.8	i	i	i	i	i
COc1ccc(-c2nc(N3CCCCCC3)sc2C(=O)c2ccccc2)cc1	36	42	56	80	i	i
CCCCC(=O)Nc1cnc(NC(=O)c2cccs2)cc1C	i	i	i	i	i	i
CC(C)(C)c1ccc(OCCn2nc(C(=O)O)c3ccccc3c2=O)cc1	29	i	46	49	i	i
Cc1cccc(C(=O)NC2CCN(S(=O)(=O)c3ccc(F)cc3)CC2)c1	41.2	i	i	i	i	i
CC(=O)N(C1=C(N)C(=O)c2ccccc2C1=O)c1ccccc1	i	i	i	i	46	i
Oc1ccccc1CNc1ccc(Br)cn1	i	i	i	71	i	69
